Assay results as given in ChEMBL document CHEMBL3351677, “Design and synthesis of azaisoflavone analogs as phytoestrogen mimetics” (Eur J Med Chem, 2014).
Activity calls are given as the source filed them. No cut-off for these calls is given here.

Key:
[1] = system: CV-1; assay: Selectivity ratio of maximum activation of human ERbeta expressed in CV1 cells to maximum activation of human ERalpha expressed in CV1 cells; format: cell-based
Procedure, shortened: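 CV-1 cells held in phenol red-free DMEM with 5% stripped FBS for 3 days, seeded at 1.5 × 10⁵ cells/well. Next day they were co-transfected for 6 h with 30 ng hERα or hERβ plus 100 ng ERE-luciferase, with a β-galactosidase vector for normalization. Treated 24 h, then luciferase read, β-gal absorbance at 410 nm. Each subtype's activation expressed relative to maximum with 20 nM E2; at least three experiments.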

[2] = organism: Homo sapiens; assay: Selectivity ratio of maximum inhibition of recombinant human ERbeta to maximum inhibition of recombinant human ERalpha by competitive binding assay
Procedure, shortened: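 Competitive binding with [³H]-E2 (1 nM) for ERα and ERβ. Bound and free ligand separated by centrifugation at 12,000 × g for 2 min; supernatant radioactivity counted by liquid scintillation. Bound [³H]-E2 expressed relative to maximum receptor-bound ligand (10⁻⁷ M E2), versus 0.1% DMSO control; at least three separate experiments.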

[3] = system: MCF7; assay: Stimulation of growth in human MCF7 cells at 5 to 20 uM after 4 days by MTT assay; format: functional, cell-based
Procedure, shortened: (§1)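 MCF-7 cells kept in DMEM with 10% FBS, then held 3 days in phenol red-free DMEM with 5% charcoal-dextran stripped FBS. Seeded at 1.5 × 10³ cells/well for 24 h, then treated with samples for 4 days; 0.1 nM E2 and 100 nM ICI served as controls. MTT (5 mg/mL in PBS) was added for 2 h, formazan dissolved in DMSO and absorbance read. Three independent experiments, mean ± SD, Dunnett test.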

[4] = system: MCF7; assay: Growth inhibition in human MCF7 cells at 50 to 100 uM after 4 days by MTT assay; format: functional, cell-based; procedure, shortened: as §1
[5] = system: MCF7; assay: Growth inhibition in human MCF7 cells at 5 to 100 uM after 4 days by MTT assay; format: functional, cell-based; procedure, shortened: as §1
[6] = system: MCF7; assay: Stimulation of growth in human MCF7 cells at 0.1 to 20 uM after 4 days by MTT assay; format: functional, cell-based; procedure, shortened: as §1
[7] = system: MCF7; assay: Growth inhibition in human MCF7 cells at 20 to 100 uM after 4 days by MTT assay; format: functional, cell-based; procedure, shortened: as §1

Selectivity ratio [2]	Structure (SMILES)	Selectivity ratio [1]	Activity [3]	growth inhibition (GI) [4]	growth inhibition (GI) [5]	Activity [6]	growth inhibition (GI) [7]
2.6	Cn1cc(-c2ccc(O)cc2)c(=O)c2c(O)cc(O)cc21	1.3	Active	Active			
	CCCn1cc(-c2ccc(O)cc2)c(=O)c2ccc(O)cc21	1.6	Active	Active			
1.6	CCn1cc(-c2ccc(O)cc2)c(=O)c2c(O)cc(O)cc21	0.8	Active	Active			
	O=c1c(-c2ccc(O)cc2)cn(Cc2ccccc2)c2cc(O)ccc12	1			Active		
	CC(C)CCn1cc(-c2ccc(O)cc2)c(=O)c2ccc(O)cc21	3.4			Active		
12	O=c1c(-c2ccc(O)cc2)c[nH]c2cc(O)cc(O)c12	2.9	Active	Active			
	CCCn1cc(-c2ccc(O)cc2)c(=O)c2ccccc21	0.5	Active	Active			
	Cn1cc(-c2ccc(O)cc2)c(=O)c2ccc(O)cc21	6.4					
	O=c1c(-c2ccc(O)cc2)c[nH]c2cc(O)ccc12	1.3					
	O=c1c(-c2ccc(O)cc2)coc2cc(O)cc(O)c12					Active	Active
	CCn1cc(-c2ccc(O)cc2)c(=O)c2ccc(O)cc21	2.9	Active	Active			
1.4	CCCn1cc(-c2ccc(O)cc2)c(=O)c2c(O)cc(O)cc21	0.3			Active		
